# Sampled rows, rich in hits. Any-hit rate of the full collection: about 1.4%.
# KLK5 inh = human KLK5 protease inhibitors, primary screen, biochemical, 1536-well; AID 873, 2007; 0.59% of 210,000 active; recombinant hK5, fluorogenic AMC substrate cleavage; Kallikrein-5 (Homo sapiens), Q9Y337; inhibition, % at 5 µM;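 active = inhibition of 40% or more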;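 also: 0% = enzyme controls without compound and 100% = no-enzyme blanks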
# FXIa inh 1536 = human FXIa protease inhibitors, primary screen, biochemical, 1536-well; inhibition, % at 5 µM; 0.14% of 220,000 active; Coagulation factor XI (Homo sapiens), P03951; AID 798, 2007; purified FXIa, Boc-Glu-Ala-Arg-AMC fluorogenic substrate;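 active = inhibition of at least 40%; inactive = inhibition below 40%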;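 also: fluorescence of freed AMC excited at 355 nm; 0% = enzyme without compound and 100% = no enzyme blank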
# FXIIa inh = human FXIIa protease inhibitors, primary screen, biochemical, 1536-well; Coagulation factor XII (Homo sapiens), P00748; purified FXIIa, Boc-QGR-AMC fluorogenic substrate, 2 h; inhibition, % at 5 µM; 0.3% of 220,000 active; AID 800, 2007; in the data active = inhibition above about 40%;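 also: 0% = enzyme with no compound and 100% = blank without enzyme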
# Target sequence (P00748 20-372 limits assumed): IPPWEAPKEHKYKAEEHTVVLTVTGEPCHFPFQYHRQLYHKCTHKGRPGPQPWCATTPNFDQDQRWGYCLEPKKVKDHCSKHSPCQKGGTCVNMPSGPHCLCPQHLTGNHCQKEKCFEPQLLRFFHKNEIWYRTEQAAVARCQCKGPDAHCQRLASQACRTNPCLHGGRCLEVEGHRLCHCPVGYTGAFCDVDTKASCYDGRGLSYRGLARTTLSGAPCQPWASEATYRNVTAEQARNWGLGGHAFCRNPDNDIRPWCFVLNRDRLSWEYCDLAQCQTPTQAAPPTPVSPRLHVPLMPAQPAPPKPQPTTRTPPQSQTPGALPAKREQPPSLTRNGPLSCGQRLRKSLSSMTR
# Target sequence (P00748 373-615 limits assumed): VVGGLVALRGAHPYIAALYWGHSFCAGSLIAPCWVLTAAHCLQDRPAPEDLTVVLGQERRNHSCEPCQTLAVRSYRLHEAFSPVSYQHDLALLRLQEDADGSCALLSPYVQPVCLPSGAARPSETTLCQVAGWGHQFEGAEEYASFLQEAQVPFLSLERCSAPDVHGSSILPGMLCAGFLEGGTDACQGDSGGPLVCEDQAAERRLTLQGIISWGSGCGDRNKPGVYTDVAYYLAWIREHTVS
# Furin inhibitor = human furin inhibitors, primary screen, biochemical, fluorescence intensity | inhibition, % at 20 µM or 30 µM | P09958 | 0.061% of 220,000 active | purified furin, fluorogenic substrate cleavage; in the data active = inhibition above about 25%
# thrombin 1536 = human alpha-thrombin inhibitors, primary screen, counter-screen for coagulation protease inhibitor project, biochemical, 1536-well, fluorogenic AMC substrate | inhibition, % at 5 µM | 0.26% of 220,000 active | AID 1046, 2008 | Boc-VPR-AMC fluorogenic substrate cleavage | Prothrombin (Homo sapiens), P00734;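 active = inhibition at or above 40%; inactive = inhibition below 40%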;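 also: 0% = enzyme with no compound and 100% = wells without enzyme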
#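 Material: Human alpha-thrombin protein | Buffer or medium: pH 7.5 Tris-saline with Tween 20 | Reagent: Boc-VPR-AMC substrate, 15 µM final | Schedule: Reaction at ambient temperature | Detection: AMC fluorescence at 355 nm excitation and 460 nm emission | Evaluation: Percent inhibition scaled between no-compound controls and no-enzyme blanks | Controls: no-compound enzyme wells and no-enzyme blanks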
# Calpain2 inh = inhibitors of pig calpain II, primary screen, biochemical, fluorogenic peptide substrate, 1536-well. AID 1236, 2008. inhibition, % at 16 µM. 0.37% of 220,000 active. purified calpain II, 30 min;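 active = inhibition above about 50%, limit read from the data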
# * marks the source's active call; other numbers are inactive results; i = inactive; · = no result shown.
SMILES,KLK5 inh,FXIa inh 1536,FXIIa inh,Furin inhibitor,thrombin 1536,Calpain2 inh
COc1cccc(CNc2ccc(N3CCCCC3)cc2)c1OC,13,16,11,-16,-1,16
COc1ccc(C(=O)Nc2ccccc2C(=O)O)cc1NC(=O)C(c1ccccc1)c1ccccc1,3,1,7,3,-2,-38
COc1ccc(NC(=O)c2ccco2)cc1NC(=O)c1cc2ccccc2o1,54*,-1,3,-14,21,-139
O=C(Oc1ccc(Cl)c2cccnc12)c1ccco1,-4,-5,52*,-18,-3,-18
COc1cc(N)c(Cl)cc1NC(=O)c1ccccc1,1,-2,10,5,-5,-9
O=C(/C=C/c1ccc(N2CCCCC2)c([N+](=O)[O-])c1)c1ccc(O)cc1,-1,1,5,-4,0,-18
O=C(Nc1cccc(F)c1)C1CCN(C(=O)c2ccccc2Cl)CC1,46*,1,9,-8,4,18
COc1ccc(NC(=S)N2CCN(CCN3C(=O)c4cccc5cccc(c45)C3=O)CC2)cc1,-14,0,-2,-28,3,51*
CC(C)Cn1c(N)c(C(=O)COC(=O)c2ccc3c(c2)OCCO3)c(=O)n(C)c1=O,-24,0,10,-13,-4,-23
O=C(CC1OC(=O)c2ccccc21)c1ccco1 (stereo unspecified),5,6,11,-4,0,-49
Cc1ccc(N(C(=O)Cc2cccs2)C(C(=O)NC2CCCC2)c2ccncc2)cc1 (stereo unspecified),-3,-7,6,-29,-8,0
CCn1ncc(C2=NOC(C(=O)Nc3c(C)n(C)n(-c4ccccc4)c3=O)C2)c1C (stereo unspecified),60*,5,6,-15,39,5
O=C(NC1CCCc2ccccc21)C1CCN(S(=O)(=O)c2ccccc2)CC1 (stereo unspecified),7,10,19,-17,18,31
CCN1C(=O)/C(=C\c2cn(-c3ccccc3)nc2-c2cccnc2)SC1=S,6,5,12,-11,-8,51*
Cc1nnc(SCCn2c(Br)nc3c2c(=O)[nH]c(=O)n3C)s1,-8,44*,9,-19,3,7
O=C(CSc1nc2ccccc2o1)c1cc2ccccc2oc1=O,30,6,13,-9,81*,-40
O=C(CNC(=S)N(Cc1ccccc1)Cc1ccccc1F)NCCc1ccccc1,18,11,41*,2,9,37
CC1(C)CC(=O)C(C=Nc2cccnc2/N=C/C2=C(O)CC(C)(C)CC2=O)=C(O)C1,-11,0,10,55*,7,11
CCC(C)C(NC(=O)c1ccc(Cl)cc1)C(=O)Nc1cccnc1 (stereo unspecified),-5,-4,4,-9,-9,102*
COc1ccc(N2C(=O)C(CC(=O)Nc3ccccc3)N(Cc3ccc4c(c3)OCO4)C2=O)cc1 (stereo unspecified),-12,5,24,-13,1,5
O=[N+]([O-])c1ccc(OCCO)c(P(=O)(c2ccccc2)c2ccccc2)c1,33,70*,24,2,7,6
S=C(Nc1ccc2nc(-c3ccccn3)c(-c3ccccn3)nc2c1)N1CCOCC1,5,0,2,-2,-3,-49
O=C(c1ccc(S(=O)(=O)N2CCCCC2)cc1)c1nnc(-c2ccc(Cl)cc2)o1,46*,34,2,-14,15,25
O=c1c2ccccc2nc(SCc2cn3ccsc3n2)n1-c1ccccc1F,-17,0,14,-19,3,52*
Cc1ccc(CN2CC34C=CC(O3)C(C(=O)NCc3ccco3)C4C2=O)cc1 (stereo unspecified),156*,-1,-2,-7,1,10
SMILES,KLK5 inh,FXIa inh 1536,FXIIa inh,Furin inhibitor,thrombin 1536,Calpain2 inh
O=C(Nc1ccccc1-c1nnn(CC(=O)N2CCc3ccccc3C2)n1)C1CCC1,56*,-2,12,-7,3,26
Cc1ccc(NC(=O)C2CCN(S(C)(=O)=O)CC2)cc1,49*,13,26,-30,9,0
CCCCC(=O)Nc1ccc(Br)cn1,5,-4,5,-27,0,0
CC(=O)NC(CC(=O)OCC(=O)c1c(N)n(C)c(=O)n(C)c1=O)c1ccccc1 (stereo unspecified),15,34,40*,-6,-4,17
COc1cccc2sc(NC(=O)c3ccc(S(=O)(=O)N4CCOCC4)cc3)nc12,32,16,41*,-9,19,-7
Cc1ccc(C)c(NC(=O)C(=O)NCCc2c[nH]c3ccccc23)c1,-3,-5,2,-27,-6,-18
O=C(NCCc1nnc2ccc(NCc3ccc(Cl)cc3)nn12)c1ccccc1,-14,-2,11,-14,3,57*
C/C(=N\Nc1ccccn1)c1cccs1,0,-2,·,-10,-4,17
COc1ccc(N(C)S(=O)(=O)c2cccc(C(=O)NCC3CCCO3)c2)cc1 (stereo unspecified),-8,-4,6,-3,-2,10
O=C(COC(=O)c1cnccn1)c1ccc2c(c1)CCCC2,-1,3,18,-12,5,-9
COCCNc1nnc(SCC(=O)c2c[nH]c3ccccc23)s1,39,8,25,-3,101*,19
Cc1nn(-c2ccccc2)c2c1C1(C(=O)Nc3ccccc31)N1C(=N2)Sc2ccccc21 (stereo unspecified),4,2,7,-25,2,-184
Cc1ccc(N(C(=O)CCl)C(C(=O)NC2CCCCC2)c2cccnc2)cc1C (stereo unspecified),-26,-9,0,-10,-6,102*
CCOC(=O)c1ccc2c(c1)nc(C1CCN(S(=O)(=O)c3cccs3)CC1)n2CC,-1,38,52*,-24,4,31
O=C(c1ccc2ccccc2c1)C1CCCN(C(=O)CCn2cnnn2)C1 (stereo unspecified),0,2,10,-27,-2,-48
COc1ccc(N2CCN(c3ccc(NC(=O)C4CCCCC4)cc3C#N)CC2)cc1,3,0,7,-18,-2,-31
O=C(COc1ccc(Cl)cc1Cl)NC(=O)N1CCCCC1,-13,-3,4,32*,-8,-8
CC1CC(C)CN(S(=O)(=O)N2CCC(C(=O)NCc3ccco3)CC2)C1 (stereo unspecified),-7,-7,·,-20,-7,20
Cc1cc(C)cc(N2CCCn3c2nc2c3c(=O)n(CC(=O)OCc3ccccc3)c(=O)n2C)c1,5,1,16,-13,8,19
O=C(c1cc([N+](=O)[O-])ccc1Cl)N1c2ccccc2Sc2ccccc21,-14,11,12,-18,-1,14
COc1ccc(-c2cc(C(=O)OCC(=O)c3cccc([N+](=O)[O-])c3)c3cc(C)ccc3n2)cc1,-13,8,3,-21,-1,-46
CC(=O)c1cccc(NC(=O)c2c(F)c(F)c(F)c(F)c2F)c1,-17,4,14,-11,0,51*
